The conditions of data set [1]: ref Lamba et al. [2021]; Kondo et al. [2022]; Järvinen et al. [2023]; cited from earlier work.
For data set [2], the system named is glioblastoma cancer cell nuclei. To be noted: glioblastoma patients; ref Ho et al. [2022]; cited from earlier work.
A short description of data set [3]: ^68Ga-DOTA-PSMA micro-PET/CT imaging of 22Rv1 xenograft mice. It is filed as in vivo, mouse. To be noted: mouse, tumor / non-tumor (muscle), iv, 3.7 MBq, total radioactivity. The essentials:
(§1)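 Tracer was labelled with ⁶⁸Ga (generator eluted with 0.1 mol/l HCl) in sodium acetate buffer, pH 3–4, at 95 °C for 15 min. Male six-week-old nude mice bearing 22Rv1 xenografts received 3.7 MBq via the tail vein. Animal PET/CT imaging followed at multiple time points after injection to track tracer accumulation in tumour and surrounding organs.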

Data set [4] relates to 22Rv1 Xenograft Mice. Described as above. It is filed as in vivo, mouse. To be noted: PET/CT imaging, 22Rv1 tumor. The essentials: as §1
A short description of data set [5]: ^68Ga-DOTA-PSMA organ biodistribution by γ-counter, 22Rv1 xenograft mice. The format is in vivo. To be noted: mouse, tumor, iv, 3.7 MBq, total radioactivity. An outline of the steps:
(§2)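 Male six-week-old SPF nude mice: normal (n = 15), 22Rv1 xenograft (n = 12) or PC-3 xenograft (n = 12), with three animals per time point. Each received 3.7 MBq i.v. via the tail vein. Tracer was labelled with ⁶⁸Ga (generator eluted with 0.1 mol/l HCl) in sodium acetate, pH 3–4, at 95 °C for 15 min. Mice were killed by cervical dislocation; organs were excised, weighed and γ-counted for %ID/g. Mean ± SD.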

Data set [6] is described as follows: ^68Ga-DOTA-PSMA organ biodistribution by γ-counter, PC-3 xenograft mice. The format is in vivo. To be noted: mouse, tumor, iv, 3.7 MBq, total radioactivity. An outline of the steps: as §2

Data on four molecules can be found in article PMC11861226 (Journal of Cancer Research and Clinical Oncology, 2025).

Turning to “Sodium mercaptoundecahydro-closo-dodecaborate [BSH]”, the water solubility entry in data set [1] is given as “more water-soluble”.

On to `O=C([O-])CN(CCN(CC(=O)[O-])CC(=O)O)CCN(CC(=O)[O-])CC(=O)O.[Gd+3]` [^157Gd-DTPA], for which the “cancer cell nuclei found to contain the agent” value in data set [2] is on record as 6.1%. `O=C(O)CC[C@H](NC(=O)N[C@@H](CCCCNC(=O)[C@H](Cc1ccc2ccccc2c1)NC(=O)CCCCCNC(=O)CN1CCN(CC(=O)O)CCN(CC(=O)O)CCN(CC(=O)O)CC1)C(=O)O)C(=O)O` [^68Ga-DOTA-PSMA, metal not drawn]: the tissue to tissue ratio at 2 h in data set [3] was found to be 6.95 ± 0.6. In data set [4], the “time of peak radiotracer uptake post-injection” value worked out at 2 h. Also, the tissue uptake at 2 h in data set [5] amounted to 27.1 ± 2.55 %ID/g; in data set [6], 6.23 ± 0.79 %ID/g. Turning to `N[C@@H](Cc1ccc(B(O)O)cc1)C(=O)O` [BPA, Boronophenylalanine], the water solubility result in data set [1] is “poor water solubility”.
